Our source for the yeast fitness values is the RNAGym collection of RNA variant scans (doi:10.1126/science.aae0568).

This sample holds only a part of the variants without activity.

The labels stand for the following.
B1: tRNA (parent)
chain: GUUCCGUUGGCGUAAUGGUAACGCGUCUCCCUCCUAAGGAGAAGACUGCGGGUUCGAGUCCCGUACGGAACG

In this series the parent is B1. In words: yeast fitness relative to wild type (ratio to wild type); higher = fitter; tRNA-Arg(CCU), competitive growth, 37 C, YPD. The essentials:
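The tRNA-Arg(CCU) gene variants were made by chemical synthesis with a 3% per-site mutation rate at 69 sites and inserted at the native genomic locus of Saccharomyces cerevisiae. After pooling, the strains were competed in YPD at 37°C for 24 hours in six parallel replicates. Gene amplicons from the start population and each end population were read by 100-nucleotide paired-end sequencing, and Darwinian fitness relative to wild type was taken from genotype frequency changes. Genotypes needed ≥ 100 starting reads, and estimates < 0.5 were set to 0.5.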
As to GUUCCGUUGGCGUAAUGGUAACGCGUCUCCCUCCUGAGGAGAAGAGUGUGGGUUCGAGUCCCGUACGGAACG [A36G C46G C49U], the yeast fitness came out at 0.763. The result for GUUCCGUUGGCGUAAUGGUUACGCGUCUCCCUCCUAAGGAGAAGACAGCGGGUUCGAGUCCCGUACGGUACG [A20U U47A A69U] reads 0.619; that for GUUCCGUUGGCGUAAUGCUAGCGCGUCUCCCUCCUAAGGAGAAGACUGCGGGUUCGAGUCCCGUACGGACCG [G18C A21G A70C], 0.572. Regarding GUUCCGUUGGCGUAAUGGUAACGCGUGUCCUUCCUAAGGAGGAGACUGCGGGCUCGAGUCCCGUACGGAACG [C27G C31U A42G U53C], the yeast fitness was not above 0.5. The result for GUUCCGUUGGCGUAAUGGUAACGCGUCUCCCUCCUAAGGAGAAGACUGCGGGUUAGAGUCCCGUAAGGAACG [C55A C66A] reads 0.541. As for GUUCUGUUGGCGUAAUGGUUACCCGUCUCCUUCCUAAGGAGAAGACUGCGGGUCCGAGUCCCGUACGGAACG [C5U A20U G23C C31U U54C], the figure is not above 0.5; as for GUUCCGUUGGCGUACUGGUAACGCGUCCCCCUCCUAAGGAGAAGACUCCUGGUUCGAGUCCCGUACGGAACG [A15C U28C G48C G50U], not above 0.5; as for GUUCCGUUGGUGUAAUGGUAGCGAGUCUCCCUCCUAAGGAGAAGACUGCGGAUUCGAGUCCCGUACGGAACG [C11U A21G C24A G52A], not above 0.5. As for GUUCCGAUGGCGUAAUGCUAACGCGUCUCCCUCCUAAGGAGAAGACUGCGGGUUCGAGUCCCGUACGGAUCG [U7A G18C A70U], the figure is 0.662; as for GUUCCGUUGGCGUAAUGGUAACGCGUCUCCCUCCUAAGGAGCAGACUGCGGGUUCGAGUCCCGUAAGGAACG [A42C C66A], 0.688. Consider GUUCUGUUGGCGUAAUGGUAAGGCGUCUCCCUCCUAAGGAGAAGACUGCGGGUUCGAGUCCCGUACGGAUCG [C5U C22G A70U], for which the yeast fitness worked out at 0.754.

For the variant GUUCCAUUGGCGUAGUGGUAACGCGUCUCUCUCCUAAGGAGAAGACUGCGGGUUCGAGUCCCGUACGGUACG [G6A A15G C30U A69U], the yeast fitness was not above 0.5. As for GUUCCGUUGGCGUAAUGGUAUGGCGUCUCCUUCCUAAGGAGAAGACUGCGGGUAUGAGUCCCGUACGGAACG [A21U C22G C31U U54A C55U], the figure is not above 0.5; as for GUUCCGUUGGCGUAAUGGUAACGCGUCUCCCUCGUAAGGAGAAGACUGCGGGUUCGAGUCACGUACGGAACG [C34G C61A], 0.613. On to GUUCCGUUAGCGUAAUGGUAACGCGUCUCCCUCCUAAAGAGAAGACUGCGGGUUCGAGUCCCGUUCGGAACG [G9A G38A A65U], for which the yeast fitness was 0.565.

Take GUUCCGUUGGCGUAAUGGUAUCGCGUCUCCCUCCUAAGUAGACGACUGCGGGUUCGAGUCCCAUACGGAACG [A21U G39U A43C G63A]: the yeast fitness was not above 0.5. As for GUUCCGUUGGCGUAAUGGUAACGCGUCUCCCUCCUAAGGAGAAGACCGCAGGUUCGAGUCCCGUACGGAACG [U47C G50A], the yeast fitness came to 0.99. The result for GAUCCGUUGGCGUAAUGGUAACGCGUCACCCUCCUACGGAGAAGACUGCGGGUUCGAGUCCCGCGCGGAACG [U2A U28A A37C U64C A65G] reads not above 0.5; that for GUCCCGUUGGCGUAAUGGUAACGCGUCUCCCUCCUAAGGAGAAGAGUGCGGGUUCGAGUCCAGUACGGAACG [U3C C46G C62A], 0.564; that for GUUCCGUUGGCGUAAUGGUAACGCGUCUCUCUACUAAGGAGAAGACUGCGGGUUCCAGUCCCGUACGGACCG [C30U C33A G56C A70C], not above 0.5. As to GUUCCGUUGGCGUAAUGCUAACGCGUAACCCUCCUAAGGAGUAGACUGCGGGUUCGAGUCCCGUACGGAACG [G18C C27A U28A A42U], the yeast fitness was not above 0.5.

For the variant GUUCCGUUGGCGUAAUGGUACAGCGCCUCCCUCCUAAGGAGAAGACUGCGGGUUCGAGUCCCGUACGGAACG [A21C C22A U26C], the yeast fitness is not above 0.5. As for GUUCCGUUCGCGUAAUGGUAACGCGUCUCCCUCCUAAGGAGAAGACUGCCGGUUCGAGUUCAGUACGGAACG [G9C G50C C60U C62A], the figure is not above 0.5; as for GUUCGGUUGGCGUAAUGGUAACGCGUCUCUGUCCUAAGGAGAAGACUGCGGGUUCGAGUCACGUACGGUACG [C5G C30U C31G C61A A69U], not above 0.5; as for GUUCCGUUGGCGUCAUGGAAACGCGUCUCCCUCCUAAGGAGAAGACUGUGGGUUCGAGUCCGAUACGGAACG [A14C U19A C49U C62G G63A], not above 0.5. As to GUUCCGUUGGCGUAAUGGAAACGCGUCUCCCUCCUAAGGGGAAGACUGCGAGUUCGAGUCCCGUACGGAACG [U19A A40G G51A], the yeast fitness is not above 0.5. For GUUCCGUUGGCAUAAUGGUAACGCGUCUCCCUCCUAAGGAGAAGACUGCGGGUUCGAGUCCCGUGCGGCACG [G12A A65G A69C], the yeast fitness is 0.556. As for GUUCCGUUGGCGUAAUGGUAACGCGUCUCCCUCCUGAGGAGAAGACUGCGGGUUCCAGUCCCGUACGGAACG [A36G G56C], the figure is 0.686; as for GUUCCGUUGGCGUAAUGGUAACCCGUCUCCCUCAUCCGGCGAAGACUGCGGGUUCGAGUCCCGUACUGAACG [G23C C34A A36C A37C A40C G67U], not above 0.5.

Take GUUCCGUUAGCGUAAUGGUAAGGCGUCUCCUUCCUAAGGAGAAGACUGCGGGUUCGAGUCCCGUACGGAACG [G9A C22G C31U]: the yeast fitness is 0.683. The result for GUUCCGUUGGUGUAAUGGUAACGCGUCUCCCUCCUAAGGUGAAGAUUGCGGGUUCGAGUCCCCUACGGAACG [C11U A40U C46U G63C] reads not above 0.5; that for GUUCCGUUGGCGUAAUGGUUACGCGUCUCCCUCCUAAGGAGAAGACUGCGGGUUCGAGUCCAGUACGGAACG [A20U C62A], 0.73; that for GUUCCGUUGGCGUGAUGGUAACGCGUCUCCCUACUAAGGAGAAGACUGCGGGUUCGAGUCCCGUACGGAACG [A14G C33A], 0.516. The result for GUUCCGUUGGCGUAAUGGCAACGCGUUUGCCUCAUAAGGAGCAGACUGCGGGUUCGAGUCCCGUACGGCACG [U19C C27U C29G C34A A42C A69C] reads not above 0.5; that for GUUCCGUUGGCGAAAUGGUAACGCGUCUCCCUUCUAAGGAGAAGCGUGCGGGUUCGAGUCCCGUACGGUACG [U13A C33U A45C C46G A69U], 0.579; that for GUUCCGUUGGCGUAAUGGUAACGCGACUCCCUCCUAAGGAGAAGACUGUGGGUUCGAAUCCCGUACGGAACG [U26A C49U G58A], not above 0.5.

For the variant GUUCCGUUGGCGUGAUGGUACCGCGUCUCCCUCCUAGGGAGAAGACUGCGGGUUCGAGUCCCGUACGGAACG [A14G A21C A37G], the yeast fitness is 0.562.

As to GUUCCGUUGGCGUAAUGGUAACGCGUCUGCCUCCUAAGGAGAUGAUUGCGGGUUCGAGUCCCGUACGGAACG [C29G A43U C46U], the yeast fitness is not above 0.5.
